Assay outcomes: PubChem BioAssay, several laboratories
Compounds with a hit are over-represented: about 2.9% of the library has one in this group of screens.
FAS TE block = FAS thioesterase domain inhibitors, primary screen, biochemical, fluorescence intensity, uHTS; Fatty acid synthase (Homo sapiens), P49327; recombinant FAS-TE, OMFH fluorogenic substrate, fluorescence endpoint; inhibition, % at 15 µM; 0.67% of 360,000 active;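 active means compounds whose normalised, plate-corrected inhibition of enzyme fluorescence in the single-dose primary screen is 50% or more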;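 further: 0% = DMSO with enzyme and 100% = substrate without enzyme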
CaV13 FRET inh = Disruptors of the CACNA1D IQ motif to Ca2+-dependent inactivation inhibitor domain association, primary screening, Förster resonance energy transfer in intact living …; 0.098% of 340,000 active; AID 743397; inhibition, % at 12.3 µM; HEK cells, CFP/YFP FRET ICDI-IQ, plate reader, 10 min; percent FRET-ratio fall versus neutral wells;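 active means mean replicate inhibition of at least 30% and at least 1% of replicates passing that level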;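 further: 0% = median of the neutral control wells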
Arr AP2 block = inhibitors of beta-arrestin/AP2 binding, primary screen, biochemical, GPCR trafficking, flow cytometry; 0.31% of 340,000 active; FITC-arrestin peptide / GST-AP2 beads; AP2 beta2 appendage carries R879A mutation; AID 504490, 2011; beta-arrestin 1 C-terminal peptide binding to AP2 beta2-adaptin appendage (human); inhibition, % at 10 µM;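 active means inhibition above a set limit, near 3 SD of compounds lacking own fluorescence, cut at about 54% in these data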;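 further: plate controls were DMSO wells for no effect and 5 µM unlabelled arrestin peptide for full effect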
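Material – AP2 appendage R879A on GSH beads · Buffer or medium – PBS with 0.05% Tween 20 and 0.1% BSA · Probe or stimulus – fluorescein-tagged arrestin peptide at 50 nM final · Incubation – compound with beads 12 min RT, then probe 1 h RT · Detection – high-throughput flow cytometry of beads, ex 488, em 535 nm · Evaluation – percent response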
ADAM17 inh = ADAM17 inhibitors, primary screen, biochemical, QFRET. recombinant ADAM17, EDANS/DABCYL FRET peptide cleavage. 0.83% of 370,000 active. inhibition, % at 6.95 µM. AID 720648, 2013;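 active means inhibition above the mean of compounds lying between control limits plus 3 SD, set per campaign, cut at about 8.5% in these data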;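 further: 0% = DMSO-only wells as the low control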
ADAM10 inh = human ADAM10 inhibitors, primary screen, biochemical, QFRET, HTS; recombinant ADAM10, EDANS/DABCYL FRET peptide cleavage, 3 h; inhibition, % at 7 µM; AID 720582, 2013; 0.62% of 370,000 active;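 active means inhibition above a per-campaign cutoff equal to the mean of compounds falling between control-based bounds plus 3 SD, cut at about 20% in these data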;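 further: 0% = DMSO wells while the 100% control is not disclosed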
Target sequence (O14672 214-748 limits assumed): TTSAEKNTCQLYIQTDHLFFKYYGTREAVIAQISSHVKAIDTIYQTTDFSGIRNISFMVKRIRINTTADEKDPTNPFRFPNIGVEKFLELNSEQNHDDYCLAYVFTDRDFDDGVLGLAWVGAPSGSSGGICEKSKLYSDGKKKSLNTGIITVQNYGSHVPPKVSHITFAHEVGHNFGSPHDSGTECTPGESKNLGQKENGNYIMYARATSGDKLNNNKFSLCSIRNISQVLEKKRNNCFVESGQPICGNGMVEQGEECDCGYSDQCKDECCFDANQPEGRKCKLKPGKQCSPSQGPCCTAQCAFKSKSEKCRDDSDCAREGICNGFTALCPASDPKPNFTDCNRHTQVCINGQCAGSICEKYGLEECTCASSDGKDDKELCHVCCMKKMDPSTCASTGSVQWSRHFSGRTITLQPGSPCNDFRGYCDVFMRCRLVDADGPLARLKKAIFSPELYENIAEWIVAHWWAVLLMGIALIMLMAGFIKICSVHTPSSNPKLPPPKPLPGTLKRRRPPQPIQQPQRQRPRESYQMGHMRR
CendR NRP1 mod = modulators of CendR peptide binding to NRP-1, primary screen, biochemical, fluorescence polarization, uHTS; FAM-RPARPAR peptide binding to NRP-1; inhibition, % at 25 µM; 0.85% of 360,000 active;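 active means inhibition or corrected inhibition above about 18%, plus a signal ratio from 0.5 to 1.5, limit read from the data, passing the limit was not always enough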
The depositor's hits bear a star; i = inactive; . = not tested or not shown; + = active, no number.

SMILES	FAS TE block	CaV13 FRET inh	Arr AP2 block	ADAM17 inh	ADAM10 inh	CendR NRP1 mod
CCCC[C@H]1C2CC(OC(=O)Nc3ccc4c(c3)OCO4)C(C2)[C@H]2CCCCN21 (stereo not given in full)	.	.	.	-0.2	2.1	.
O=C(Nc1nnc([C@@H]2O[C@H](CO)[C@@H](O)[C@H]2O)s1)Nc1ccccc1C(F)(F)F	-7.1	-2.7	.	-4.9	-10.2	4.2
CC(=O)c1ccc(OCC(O)COc2ccc(C(C)=O)cc2)cc1	-4.6	-5.3	5.7	4.7	6.0	-1.2
Cc1cccc(-c2nc3ccccc3c(=O)n2NC(=O)/C=C/c2ccc([N+](=O)[O-])cc2)c1	25.7	-6.5	15.1	0.7	1.8	-4.6
Cc1nc(-c2ccccc2)sc1C(=O)CSc1ccccc1	17.6	-6.5	0.7	1.1	5.5	28.4*
COc1ccc(NC(=O)C2(C)Cc3c(-c4ccccc4)ccnc3O2)cn1 (stereo not given)	-9.4	-8.9	.	-5.0	-7.6	-4.4
Cc1ccc(-n2c(Cl)c(Cl)nc(Cl)c2=O)cc1	78.3*	.	0.6	.	.	22.6
CC1(C(=O)NCc2ccc(Cl)cc2)CCN1C(=O)c1cccc(F)c1 (stereo not given)	1.6	-3.6	.	-3.5	-11.0	2.1
Cc1cccc(CS(=O)(=O)Cc2ccc(C(=O)NC3CCCC3)o2)c1	-2.6	-6.2	23.7	-4.8	1.5	8.6
COc1ccc(C2C3=C(CC(C)(C)CC3=O)Oc3ncn4nc(-c5ccccc5)nc4c32)cc1 (stereo not given)	46.0	-12.4	-9.0	1.4	7.8	-0.1
CC(C)(CC(=O)c1ccccc1)CC(=O)c1ccccc1	7.2	-5.1	-2.9	0.8	3.4	-8.3
CC(=O)Nc1ccc(NC(=O)COC(=O)C2CCCCC2)cc1	-4.8	-6.0	14.8	-3.8	-7.7	24.3*
CN(C)c1ccc(-c2ccnc3c2CC(C)(C(=O)NCc2cccc(Cl)c2)O3)cc1 (stereo not given)	30.3	-6.3	.	-286.2	i	-1.5
CN(C)Cc1cc(C(F)(F)F)ccc1C(O)(c1ccccc1)c1ccccc1	12.8	-6.2	9.4	-2.3	-6.8	21.1*
C[C@H](CCC(=O)O)[C@H]1CC[C@H]2[C@@H]3CC[C@@H]4C[C@H](O)CC[C@]4(C)[C@H]3C[C@H](O)[C@]12C	-2.1	-5.0	-5.2	-0.9	-2.3	-13.3
COc1ccc(NC(=O)c2cc(CN3C(=O)c4ccccc4C3=O)ccc2OC)cn1	7.8	-3.8	-1.0	-1.6	0.7	-8.8
O=C(NCCc1ccc(O)cc1)c1ccc(Cl)cc1	-0.5	.	4.3	-5.1	-6.7	24.1*
CCN(CC)Cc1c(O)ccc2c(C)c(CC(=O)OC)c(=O)oc12	-6.8	-5.0	-3.0	i	i	47.0*
Cc1c(O)ccc2cc(S(=O)(=O)c3ccccc3)c(=O)oc12	-7.1	34.2*	7.1	i	i	-1.7
CCOC(=O)C(=CN(CCc1ccccc1)CC(=O)OC)C(=O)OCC	-11.2	-10.5	1.9	-0.1	1.6	25.6*
O=Cc1ccc(-c2ccccc2C(=O)O)o1	-3.5	-4.3	12.6	-11.4	-19.5	34.6*
CN1CCc2cccc3c2[C@@H]1Cc1ccc(O)c(O)c1-3	-3.9	.	16.4	.	.	25.9*
O=C(CSCc1ccc(F)cc1)Nc1ccc(N2CCOCC2)cc1N1CCOCC1	-0.1	-4.9	-0.1	-8.6	-4.9	-5.0
O=C(NCC1COc2ccccc2O1)Nc1ccccc1F (stereo not given)	0.4	-5.6	3.9	-0.6	0.5	19.3*
Cc1cccc2nc(-c3ccccc3)nc(N3CCC(O)(c4ccc(Cl)cc4)CC3)c12	36.0	-6.8	11.0	-1.8	-0.3	30.9*
SMILES	FAS TE block	CaV13 FRET inh	Arr AP2 block	ADAM17 inh	ADAM10 inh	CendR NRP1 mod
CC(=O)Nc1ccc(CNc2ncnc3ccc(-c4c(C)noc4C)cc23)cc1	-12.5	-3.2	-0.2	0.5	-4.0	35.6*
O=C(NCC1CCN(C(=O)C(=O)c2cc3ccccc3o2)CC1)c1cccnc1	.	-10.1	.	-3.9	-1.5	.
Cc1ccc(-c2ccc(SCC(=O)NC3CCCCC3)nn2)cc1	0.2	-5.4	5.8	-4.6	-2.0	-4.3
N#CC(c1ccc([N+](=O)[O-])cc1)C(CC(=O)c1ccccc1)c1ccccc1 (stereo not given)	29.8	-4.7	15.0	-0.6	2.0	27.9*
CN1CCN(c2nc3ccccn3c(=O)c2/C=C(\C#N)S(=O)(=O)c2ccccc2)CC1	3.3	99.1*	9.8	-23.6	-56.2	1.5
COc1c2c(c3c(c1OC)c(=O)c1ccccc1n3C)OCO2	-3.6	-8.7	3.5	-16.0	-39.1	25.8*
Cc1ccc[n+](CC(=O)Nc2nc3ccccc3s2)c1	0.1	3.8	6.9	1.6	-8.8	3.6
CCN(CC)c1ccc(-c2nn3c(-c4ccc(C(C)(C)C)cc4)nnc3s2)cc1	.	.	.	-8.0	-24.9	.
NC(=Nc1ccccc1)N(c1ccccc1)c1ccccc1	-4.3	-4.2	33.3	-5.1	-3.5	3.8
CCN(CC)c1ccc2cc(C#N)c(=O)oc2c1	-6.0	+	10.0	-16.3	-39.7	24.9*
CCN(c1ccc(OC)cc1)S(=O)(=O)N1CCCC(C(=O)NCc2ccccc2Br)C1 (stereo not given)	16.4	-15.6	-7.2	1.3	12.2	-10.5
CCCn1c(SCC(=O)Nc2nnc(-c3ccccc3)s2)nnc1-c1ccccn1	-6.0	-4.2	2.1	-3.0	-6.3	26.7*
O=C(Nc1cc(S(=O)(=O)Nc2ccccc2Cl)ccc1O)c1cc2c(s1)CCCC2	-5.0	-6.8	0.4	-4.5	-2.3	-3.9
CC(=O)CC[C@@H]1CC[C@]2(CCCN(C(=O)C(C)(C)C)C2)O1	.	.	.	-2.4	-3.5	.
Cc1ccc(C(=O)C2CCN(CC(=O)N3CC(C)CC(C)C3)CC2)cc1 (stereo not given)	.	.	.	1.2	-10.7	.
Cc1onc(-c2ccccc2Cl)c1C(=O)N1CCOC12CCN(c1cccc(F)n1)CC2	-4.5	-5.1	-4.8	1.3	-1.8	17.7*
Cc1ccccc1NC(=O)Cc1nc(COC(=O)c2nc(Cl)ccc2Cl)cs1	7.2	-6.6	-11.4	-2.2	-5.9	-7.1
COC(=O)[C@]12C[C@H](CC(=O)NCc3ccc(OC)c(OC)c3)C(=O)N(Cc3ccccc3)C1=C[C@H](COCc1ccccc1)O[C@@H]2C	.	.	.	0.5	12.1	.
O=C1OC(N2C(=O)CC[C@H]2C(=O)NCC2CCCO2)c2ccccc21 (stereo not given in full)	-3.0	.	-8.4	-4.9	-19.1	21.7*
